For series [1], the system named is Bacillus subtilis. Nature of the series: Antibacterial activity against Bacillus subtilis MTCC-441 assessed as zone of inhibition at 1 ug/ml. It counts as functional. To be noted: read-out: DIZ. Put shortly: (§1)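 Disc diffusion on Nutrient Agar. Strains were first grown on NA for 24 h at 37 °C, then spread as a lawn. Compounds were dissolved in DMSO. Sterile 6 mm discs were saturated with test solution, dried under laminar flow and placed on the inoculated plates. Plates were incubated at 37 °C for 18–24 h, and clear-zone diameters were measured.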

For series [2], the system named is Aeromonas hydrophila. Nature of the series: Antibacterial activity against Aeromonas hydrophila MTCC-1739 assessed as zone of inhibition at 1 ug/ml. The class given is functional. As to conditions: read-out: DIZ. The essentials: as §1
Series [3] has as its system Anopheles stephensi. Nature of the series: Larvicidal activity against Anopheles stephensi late III or early IV instar larvae assessed as mortality after 24 hrs. The class given is functional. As to conditions: for LC50: Anopheles stephensi, iv, 24 h. The essentials:
(§2)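 25 late III/early IV instar larvae in 250 mL water per beaker, exposed to a range of concentrations; a negative control ran with each set and malathion served as reference insecticide. Mortality was scored after 24 h in triplicate per sample. LC50 with 95% confidence limits was derived by Abbott's formula and log probit analysis.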

In series [4] the test system is Anopheles stephensi. Nature of the series: Larvicidal activity against Anopheles stephensi late III or early IV instar larvae assessed as mortality after 24 hrs relative to untreated control. The class given is functional. The essentials: as §2
Series [5] has as its system Staphylococcus aureus. Nature of the series: Antibacterial activity against Staphylococcus aureus MTCC-7443 assessed as zone of inhibition at 1 ug/ml. The class given is functional. To be noted: read-out: DIZ. Put shortly: as §1
Series [6] deals with Escherichia coli. Nature of the series: Antibacterial activity against Escherichia coli MTCC-725 assessed as zone of inhibition at 1 ug/ml. It counts as functional. To be noted: read-out: DIZ. Put shortly: as §1
Another series has as its system Mus musculus. Nature of the series: Toxicity in po dosed Swiss albino mouse after 72 hrs. To be noted: in vivo. It counts as organism-based.
Series [7] relates to Staphylococcus aureus. Nature of the series: Antibacterial activity against Staphylococcus aureus MTCC-7443 assessed as zone of inhibition at 10 ug/disc. It counts as functional. To be noted: read-out: DIZ. Put shortly: as §1
The test system of series [8] is Bacillus subtilis. Nature of the series: Antibacterial activity against Bacillus subtilis MTCC-441 assessed as zone of inhibition at 10 ug/disc. It counts as functional. As to conditions: read-out: DIZ. The essentials: as §1
The test system of series [9] is Escherichia coli. Nature of the series: Antibacterial activity against Escherichia coli MTCC-725 assessed as zone of inhibition at 10 ug/disc. As to conditions: read-out: DIZ. It counts as functional. The essentials:
as §1

The test system of series [10] is Aeromonas hydrophila. Nature of the series: Antibacterial activity against Aeromonas hydrophila MTCC-1739 assessed as zone of inhibition at 10 ug/disc. It counts as functional. As to conditions: read-out: DIZ. Put shortly:
as §1

≈ marks a conversion by molar mass, not a printed value.

The LC50 is the concentration that kills 50% of the test population. On to `CC(C)(C)c1nnc2sc(COc3ccc(Cl)cc3Cl)nn2c1=O`, for which the zone of inhibition at 1 µg/mL worked out at 12.9 mm with Bacillus subtilis [1], 9.7 mm in the series on Aeromonas hydrophila [2] and 10.8 mm in the series on Staphylococcus aureus [5]. Also, in the series with Anopheles stephensi [3], the LC90 turned out to be 73.2 µg/mL (≈ 190 µM). Further, in the series with Anopheles stephensi [3], the LC50 is 48.7 µg/mL (≈ 126 µM). Further, the Ratio in the series on Anopheles stephensi [4] was 0.18.

Regarding `CC(C)(C)c1nnc2sc(COc3ccc(I)cc3)nn2c1=O`, the zone of inhibition at 1 µg/mL in the series on Bacillus subtilis [1] was 11.9 mm. In the series with Anopheles stephensi [3], the LC90 was 124.77 µg/mL (≈ 282 µM) and the LC50 is 77.5 µg/mL (≈ 175 µM). Also, the Ratio with Anopheles stephensi [4] was determined as 0.11.

Regarding `Cc1cccc(C)c1OCc1nn2c(=O)c(C(C)(C)C)nnc2s1`, the results for the zone of inhibition at 1 µg/mL in the series with Bacillus subtilis [1], in the series with Escherichia coli [6] and in the series with Aeromonas hydrophila [2] were 9.8 mm, 11.4 mm and 10.4 mm, respectively. Also, the LC90 in the series with Anopheles stephensi [3] was 115.2 µg/mL (≈ 334 µM). In addition, in the series on Anopheles stephensi [3], the LC50 was determined as 103 µg/mL (≈ 298 µM). For the same compound, in the series with Anopheles stephensi [4], the Ratio amounted to 0.11.

With `COc1ccccc1OCc1nn2c(=O)c(C(C)(C)C)nnc2s1`, the zone of inhibition at 1 µg/mL stood at 19.2 mm in the series with Bacillus subtilis [1], 15.6 mm in the series with Escherichia coli [6], 13.9 mm with Aeromonas hydrophila [2] and 21.7 mm in the series on Staphylococcus aureus [5]. In addition, the LC90 with Anopheles stephensi [3] is 37.78 µg/mL (≈ 109 µM). Further, the median lethal concentration (LC50) in the series on Anopheles stephensi [3] is 25.7 µg/mL (≈ 74.2 µM). For the same compound, the Ratio in the series with Anopheles stephensi [4] worked out at 0.34.

On to `CC(C)(C)c1nnc2sc(COc3cc(Cl)c(Cl)cc3Cl)nn2c1=O`, for which the zone of inhibition at 1 µg/mL came out at 19.3 mm in the series on Bacillus subtilis [1], 16.5 mm with Escherichia coli [6], 17.5 mm in the series with Aeromonas hydrophila [2] and 22.4 mm in the series on Staphylococcus aureus [5]. Besides, the LC90 with Anopheles stephensi [3] was found to be 115.05 µg/mL (≈ 274 µM). The median lethal concentration (LC50) in the series on Anopheles stephensi [3] worked out at 81.6 µg/mL (≈ 194 µM). The Ratio with Anopheles stephensi [4] came to 0.11.

For the compound `CC(C)(C)c1nnc2sc(COc3ccc(O)cc3)nn2c1=O`, the zone of inhibition at 1 µg/mL with Escherichia coli [6] stood at 14.3 mm; in the series with Aeromonas hydrophila [2], 10.5 mm; with Staphylococcus aureus [5] it was 11.7 mm. In the series on Mus musculus, this compound yielded an MLD of 1360 mg/kg. In addition, the LC90 with Anopheles stephensi [3] came out at 32.11 µg/mL (≈ 96.6 µM). Further, the LC50 in the series on Anopheles stephensi [3] is 21.7 µg/mL (≈ 65.3 µM). Also, the Ratio in the series with Anopheles stephensi [4] is listed as 0.4.

With `Cc1cc(Cl)ccc1OCc1nn2c(=O)c(C(C)(C)C)nnc2s1`, the values for the zone of inhibition at 1 µg/mL with Escherichia coli [6], in the series with Aeromonas hydrophila [2] and in the series with Staphylococcus aureus [5] were 18.9 mm, 19.6 mm and 12.6 mm, respectively. Moreover, the LC90 in the series on Anopheles stephensi [3] was 71.45 µg/mL (≈ 196 µM). Besides, in the series with Anopheles stephensi [3], the LC50 came to 49.3 µg/mL (≈ 135 µM). Moreover, the Ratio in the series with Anopheles stephensi [4] turned out to be 0.17.

With `CN[C@@H]1[C@H](O[C@H]2[C@H](O[C@H]3[C@H](O)[C@@H](O)[C@H](N=C(N)N)[C@@H](O)[C@@H]3N=C(N)N)O[C@@H](C)[C@]2(O)C=O)O[C@@H](CO)[C@H](O)[C@H]1O` [STREPTOMYCIN], the zone of inhibition at 10 µg/disc with Staphylococcus aureus [7] stood at 31.5 mm; with Bacillus subtilis [8], 33.6 mm; in the series on Escherichia coli [9] it was 26.3 mm; in the series with Aeromonas hydrophila [10] it was 22.4 mm.

As to `CC(C)(C)c1nnc2sc(COc3ccc(Cl)cc3)nn2c1=O`, the zone of inhibition at 1 µg/mL is 11.2 mm in the series with Bacillus subtilis [1], 13.9 mm in the series on Escherichia coli [6] and 12.5 mm with Aeromonas hydrophila [2]. Besides, in the series on Anopheles stephensi [3], the LC90 came to 90.45 µg/mL (≈ 258 µM). The LC50 with Anopheles stephensi [3] came to 61.3 µg/mL (≈ 175 µM). Further, the Ratio with Anopheles stephensi [4] worked out at 0.14.

Take `CC(C)(C)c1nnc2sc(COc3ccccc3[N+](=O)[O-])nn2c1=O`: the zone of inhibition at 1 µg/mL with Bacillus subtilis [1] came out at 16.8 mm; in the series with Escherichia coli [6], 11.7 mm; in the series with Aeromonas hydrophila [2] it was 9.6 mm; in the series on Staphylococcus aureus [5] it was 19.8 mm. Moreover, the LC90 with Anopheles stephensi [3] came out at 105.04 µg/mL (≈ 291 µM). In the series on Anopheles stephensi [3], the LC50 worked out at 70.5 µg/mL (≈ 195 µM). For the same compound, the Ratio in the series with Anopheles stephensi [4] was 0.12.

On to `CC(C)(C)c1nnc2sc(COc3ccccc3)nn2c1=O`, for which, in the series with Escherichia coli [6], the zone of inhibition at 1 µg/mL came to 10.9 mm. For the same compound, in the series on Anopheles stephensi [3], the LC90 was 120.98 µg/mL (≈ 382 µM) and the LC50 was 79.2 µg/mL (≈ 250 µM). The Ratio with Anopheles stephensi [4] worked out at 0.11. In the series with Staphylococcus aureus [5], the zone of inhibition at 1 µg/mL came out at 12.3 mm.

Take `CCOC(=O)CC(SP(=S)(OC)OC)C(=O)OCC` (configuration not stated) [MALATHION]: in the series with Anopheles stephensi [3], the LC90 came to 12.01 µg/mL (≈ 36.4 µM) and the LC50 is 8.7 µg/mL (≈ 26.3 µM).

With `CC(=O)c1ccc(OCc2nn3c(=O)c(C(C)(C)C)nnc3s2)cc1`, the zone of inhibition at 1 µg/mL came out at 25.7 mm with Bacillus subtilis [1], 22.7 mm with Escherichia coli [6], 19.3 mm with Aeromonas hydrophila [2] and 18.7 mm in the series with Staphylococcus aureus [5]. In the series on Mus musculus, this compound returned an MLD of 1820 mg/kg. For the same compound, in the series on Anopheles stephensi [3], the LC90 was determined as 135.9 µg/mL (≈ 379 µM). For the same compound, in the series with Anopheles stephensi [3], the LC50 stood at 86.6 µg/mL (≈ 242 µM). Also, in the series with Anopheles stephensi [4], the Ratio amounted to 0.1.

Take `Cc1cc(C)c(C)c(OCc2nn3c(=O)c(C(C)(C)C)nnc3s2)c1`: the zone of inhibition at 1 µg/mL is 15.6 mm with Bacillus subtilis [1], 18.9 mm in the series on Escherichia coli [6], 15.6 mm in the series on Aeromonas hydrophila [2] and 17.6 mm in the series on Staphylococcus aureus [5]. In addition, the LC90 in the series with Anopheles stephensi [3] is 45.05 µg/mL (≈ 126 µM). Also, in the series on Anopheles stephensi [3], the LC50 stood at 39.8 µg/mL (≈ 111 µM). Also, the Ratio in the series on Anopheles stephensi [4] was 0.29.

For `CC(C)(C)c1nnc2sc(COc3ccccc3Cl)nn2c1=O`, the zone of inhibition at 1 µg/mL came out at 18.9 mm in the series with Bacillus subtilis [1], 19.5 mm in the series on Escherichia coli [6], 16.5 mm with Aeromonas hydrophila [2] and 16.6 mm in the series with Staphylococcus aureus [5]. Also, the LC90 with Anopheles stephensi [3] was 113.57 µg/mL (≈ 324 µM). In the series on Anopheles stephensi [3], the LC50 was 72.8 µg/mL (≈ 208 µM). Further, the Ratio in the series with Anopheles stephensi [4] is 0.12.

Regarding `CC(C)(C)c1nnc2sc(C(C)(C)Oc3ccc(Cl)cc3)nn2c1=O`, the zone of inhibition at 1 µg/mL in the series with Bacillus subtilis [1] was determined as 18.4 mm; in the series on Escherichia coli [6], 21.1 mm; in the series on Aeromonas hydrophila [2], 22.4 mm; in the series with Staphylococcus aureus [5] it was 19.6 mm. The same compound showed an MLD in the series on Mus musculus of 2260 mg/kg. For the same compound, the LC90 in the series on Anopheles stephensi [3] stood at 87.49 µg/mL (≈ 231 µM). Besides, the LC50 in the series with Anopheles stephensi [3] is 55.2 µg/mL (≈ 146 µM). Moreover, in the series with Anopheles stephensi [4], the Ratio amounted to 0.15.

These data come from ChEMBL document CHEMBL3351710, “Synthesis of novel thiadiazolotriazin-4-ones and study of their mosquito-larvicidal and antibacterial properties” (Eur J Med Chem, 2014).
